Test results as given in ChEMBL document CHEMBL1126729, “Quinolone antibacterials: synthesis and biological activity of carbon isosteres of the 1-piperazinyl and 3-amino-1-pyrrolidinyl side chains” (J Med Chem, 1993).
Values after ≈ are worked out from the molar mass of the structure shown.

Columns and labels:
Format in all cases: functional
[1] = Geometric mean of MIC was determined in vitro against gram-negative strains using standard microtitration techniques
Method in brief: (§1)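 Per-compound geometric means of the microtitration MICs (μg/mL), calculated separately across the Gram-negative strains and the Gram-positive strains. Pseudomonas aeruginosa is excluded from the Gram-negative mean.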

Enterobacter cloacae = assay: Antibacterial activity was tested in vitro against Enterococcus cloacae MA-2646 using standard microtitration techniques
Method in brief: (§2)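 Broth microtitration MIC testing against a panel of six Gram-negative and five Gram-positive bacterial strains. Values are given as MIC in μg/mL.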

Escherichia coli [2] = assay: Antibacterial activity was tested in vitro against Escherichia coli Vogel using standard microtitration techniques; method in brief: as §2
Streptococcus pyogenes [3] = assay: (§3) Antibacterial activity was tested in vitro against Streptococcus pyogenes C-203 using standard microtitration techniques
Method in brief: (§4)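 MIC (μg/mL) by standard broth microtitration, as part of a panel of six Gram-negative and five Gram-positive organisms.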

Mus musculus [4] = assay: Protective dose in vivo was determined in acute, lethal systemic infections in female Charles River CD-1 mice against Escherichia coli Vogel; details: read-out: PD50
Method in brief: (§5)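 Female Charles River CD-1 mice with an acute, lethal systemic infection received a single compound dose at the time of challenge. The median protective dose (PD50, mg/kg) was taken as the read-out.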

Pseudomonas aeruginosa = assay: Antibacterial activity was tested in vitro against Pseudomonas aeruginosa UI-18 using standard microtitration techniques; method in brief: as §2
DNA gyrase = DNA gyrase (Escherichia coli, UniProt P0AES4+P0AES6); assay: Inhibition of the gyrase mediated cleavage of supercoiled DNA
Escherichia coli [5] = assay: Antibacterial activity was tested in vitro against Escherichia coli H-560 using standard microtitration techniques; method in brief: as §2
Providencia rettgeri = assay: Antibacterial activity was tested in vitro against M-1771 strain of Providencia rettgeri using standard microtitration techniques; method in brief: as §2
Streptococcus pneumoniae = assay: Antibacterial activity was tested in vitro against Streptococcus pneumoniae SV-1 using standard microtitration techniques; method in brief: as §2
Bacteria = assay: Geometric mean of MIC was determined in vitro against gram-positive strains using standard microtitration techniques; method in brief: as §1
Enterococcus faecalis = assay: Antibacterial activity was tested in vitro against Enterococcus faecalis MGH-2 using standard microtitration techniques; method in brief: as §2
Staphylococcus aureus [6] = assay: Antibacterial activity was tested in vitro against Staphylococcus aureus H-288 using standard microtitration techniques; method in brief: as §2
Klebsiella pneumoniae [7] = assay: Antibacterial activity was tested in vitro against Klebsiella pneumoniae MGH-2 using standard microtitration technique; method in brief: as §2
Staphylococcus aureus [8] = assay: (§6) Antibacterial activity was tested in vitro against Staphylococcus aureus UC-76 using standard microtitration techniques; method in brief: as §4
Mus musculus [9] = assay: Protective dose in vivo was determined in acute, lethal systemic infections in female Charles River CD-1 mice against Streptococcus pyogenes C-203; details: read-out: PD50; method in brief: as §5
Staphylococcus aureus [10] = assay: as §6; method in brief: as §2; remark: listed apart in the source
Klebsiella pneumoniae [11] = assay: Antibacterial activity was tested in vitro against Klebsiella pneumoniae MGH-2 using standard microtitration techniques; method in brief: as §4
Mus musculus [12] = assay: Protective dose in vivo was determined in acute, lethal systemic infections in female Charles River CD-1 mice against Streptococcus pyogenes C-203; 50/45.; details: read-out: PD50
Mus musculus [13] = assay: Protective dose in vivo was determined in acute, lethal systemic infections in female Charles River CD-1 mice against Escherichia coli Vogel; 6/1.1.; details: read-out: PD50
Streptococcus pyogenes [14] = assay: as §3; method in brief: as §2; remark: listed apart in the source

| SMILES | MIC [1] [µg/mL] | MIC (Enterobacter cloacae) [µg/mL] | MIC (Escherichia coli [2]) [µg/mL] | MIC (Streptococcus pyogenes [3]) [µg/mL] | ED50 (Mus musculus [4]) [mg/kg] | MIC (Pseudomonas aeruginosa) [µg/mL] | IC50 (DNA gyrase) [µM] | MIC (Escherichia coli [5]) [µg/mL] | MIC (Providencia rettgeri) [µg/mL] | MIC (Streptococcus pneumoniae) [µg/mL] | MIC (Bacteria) [µg/mL] | MIC (Enterococcus faecalis) [µg/mL] | MIC (Staphylococcus aureus [6]) [µg/mL] | MIC (Staphylococcus aureus [8]) [µg/mL] | ED50 (Mus musculus [9]) [mg/kg] | MIC (Klebsiella pneumoniae [11]) [µg/mL] | also measured |
| --- | --- | --- | --- | --- | --- | --- | --- | --- | --- | --- | --- | --- | --- | --- | --- | --- | --- |
| O=C(O)c1cn(C2CC2)c2cc(C3CCNCC3)c(F)cc2c1=O | 0.3 (≈ 0.908 µM) | 0.2 (≈ 0.605 µM) | 0.2 (≈ 0.605 µM) | 0.4 (≈ 1.21 µM) | 13.8 | 1.6 (≈ 4.84 µM) | 11.5 | 0.2 (≈ 0.605 µM) | 0.8 (≈ 2.42 µM) | 3.1 (≈ 9.38 µM) | 1.8 (≈ 5.45 µM) | 3.1 (≈ 9.38 µM) | 6.3 (≈ 19.1 µM) | 0.8 (≈ 2.42 µM) |  |  | MIC (Klebsiella pneumoniae [7]): 0.4 µg/mL (≈ 1.21 µM) |
| O=C(O)c1cn(C2CC2)c2nc(N3CCNCC3)c(F)cc2c1=O | 0.05 (≈ 0.15 µM) |  |  |  | 0.7 |  | > 75.2 |  |  |  | 1.2 (≈ 3.61 µM) |  |  |  | 63 |  |  |
| O=C(O)c1cn(C2CC2)c2cc(N3CCNCC3)c(F)cc2c1=O [CIPROFLOXACIN] | 0.05 (≈ 0.151 µM) |  |  |  | 1.2 |  |  |  |  |  | 0.6 (≈ 1.81 µM) |  |  |  | > 260 |  |  |
| NC1CCN(c2nc3c(cc2F)c(=O)c(C(=O)O)cn3-c2ccc(F)cc2F)C1 (stereo not given) [TOSUFLOXACIN] | 0.03 (≈ 0.0742 µM) |  |  |  | 0.6 |  | 7.42 |  |  |  | 0.04 (≈ 0.0989 µM) |  |  |  | 5.7 |  |  |
| NC1C=C(c2cc3c(cc2F)c(=O)c(C(=O)O)cn3C2CC2)CC1 (stereo not given) | 0.13 (≈ 0.396 µM) | 0.1 (≈ 0.305 µM) | 0.1 (≈ 0.305 µM) | 0.2 (≈ 0.609 µM) | 5.2 | 0.8 (≈ 2.44 µM) | 8.53 | 0.1 (≈ 0.305 µM) | 0.2 (≈ 0.609 µM) | 0.4 (≈ 1.22 µM) | 0.35 (≈ 1.07 µM) | 0.8 (≈ 2.44 µM) | 0.8 (≈ 2.44 µM) |  |  | 0.2 (≈ 0.609 µM) | MIC (Staphylococcus aureus [10]): 0.1 µg/mL (≈ 0.305 µM) |
| O=C(O)c1cn(C2CC2)c2nc(C3=CCNCC3)c(F)cc2c1=O | 0.03 (≈ 0.0911 µM) | 0.025 (≈ 0.0759 µM) | 0.013 (≈ 0.0395 µM) | 0.4 (≈ 1.21 µM) | 0.5 | 0.2 (≈ 0.607 µM) | 11.5 | 0.013 (≈ 0.0395 µM) | 0.05 (≈ 0.152 µM) | 0.8 (≈ 2.43 µM) | 0.6 (≈ 1.82 µM) | 0.8 (≈ 2.43 µM) | 1.6 (≈ 4.86 µM) | 0.2 (≈ 0.607 µM) | 42 | 0.05 (≈ 0.152 µM) |  |
| NC1CCN(c2nc3c(cc2F)c(=O)c(C(=O)O)cn3C2CC2)C1 (stereo not given) | 0.02 (≈ 0.0602 µM) |  |  |  | 2 |  | 9.03 |  |  |  | 0.1 (≈ 0.301 µM) |  |  |  | 32 |  |  |
| O=C(O)c1cn(-c2ccc(F)cc2F)c2nc(N3CCNCC3)c(F)cc2c1=O | 0.4 (≈ 0.989 µM) |  |  |  |  |  |  |  |  |  | 0.2 (≈ 0.495 µM) |  |  |  | 2.4 |  |  |
| NC1CCN(c2cc3c(cc2F)c(=O)c(C(=O)O)cn3C2CC2)C1 (stereo not given) | 0.04 (≈ 0.121 µM) |  |  |  | 3.4 |  | 7.85 |  |  |  | 0.09 (≈ 0.272 µM) |  |  |  | 97 |  |  |
| O=C(O)c1cn(C2CC2)c2cc(C3=CCNCC3)c(F)cc2c1=O | 0.04 (≈ 0.122 µM) | 0.025 (≈ 0.0761 µM) | 0.025 (≈ 0.0761 µM) | 0.4 (≈ 1.22 µM) | 1.7 | 0.8 (≈ 2.44 µM) | 2.74 | 0.013 (≈ 0.0396 µM) | 0.1 (≈ 0.305 µM) | 0.8 (≈ 2.44 µM) | 0.46 (≈ 1.4 µM) | 0.8 (≈ 2.44 µM) | 0.8 (≈ 2.44 µM) | 0.1 (≈ 0.305 µM) | > 100 | 0.1 (≈ 0.305 µM) |  |
| NC1C=C(c2nc3c(cc2F)c(=O)c(C(=O)O)cn3C2CC2)CC1 (stereo not given) | 0.07 (≈ 0.213 µM) | 0.05 (≈ 0.152 µM) | 0.05 (≈ 0.152 µM) | 0.4 (≈ 1.21 µM) | 1.2 | 0.8 (≈ 2.43 µM) | 11.5 | 0.05 (≈ 0.152 µM) | 0.1 (≈ 0.304 µM) | 0.4 (≈ 1.21 µM) | 0.35 (≈ 1.06 µM) | 0.4 (≈ 1.21 µM) | 0.8 (≈ 2.43 µM) | 0.1 (≈ 0.304 µM) | 50 | 0.1 (≈ 0.304 µM) |  |
| O=C(O)c1cn(-c2ccc(F)cc2F)c2nc(C3=CCNCC3)c(F)cc2c1=O | 0.15 (≈ 0.374 µM) | 0.1 (≈ 0.249 µM) | 0.1 (≈ 0.249 µM) | 0.4 (≈ 0.997 µM) |  | 1.6 (≈ 3.99 µM) | 12.5 | 0.1 (≈ 0.249 µM) | 0.4 (≈ 0.997 µM) | 0.4 (≈ 0.997 µM) | 0.53 (≈ 1.32 µM) | 1.6 (≈ 3.99 µM) | 0.8 (≈ 1.99 µM) | 0.2 (≈ 0.498 µM) |  | 0.2 (≈ 0.498 µM) |  |
| NC1C=C(c2nc3c(cc2F)c(=O)c(C(=O)O)cn3-c2ccc(F)cc2F)CC1 (stereo not given) | 0.07 (≈ 0.174 µM) | 0.05 (≈ 0.125 µM) | 0.05 (≈ 0.125 µM) |  |  | 1.6 (≈ 3.99 µM) | 15.7 | 0.025 (≈ 0.0623 µM) | 0.2 (≈ 0.498 µM) | 0.1 (≈ 0.249 µM) | 0.09 (≈ 0.224 µM) | 0.2 (≈ 0.498 µM) | 0.1 (≈ 0.249 µM) | 0.025 (≈ 0.0623 µM) |  | 0.1 (≈ 0.249 µM) | ED50 (Mus musculus [12]): 50 mg/kg; ED50 (Mus musculus [13]): 6 mg/kg; MIC (Streptococcus pyogenes [14]): 0.1 µg/mL (≈ 0.249 µM) |
